{"data": "Experimental data gathered from unrelated publications", "organism": "Salmonella enterica", "read-out": "microbial growth", "note": "Each line is one published result; the experiments were not run side by side."}
{"SMILES": "Cl.N=C(N)N/N=C/c1ccc(-c2ccc(/C=N/Nc3ccccc3Cl)cc2)cc1", "system": "ATCC14028", "MIC": "> 215 µg/mL"}
{"SMILES": "CN(C)[C@@H]1C(O)=C(C(N)=O)C(=O)[C@@]2(O)C(O)=C3C(=O)c4c(O)cccc4[C@@](C)(O)[C@H]3C[C@@H]12", "system": "ATCC14028 TYPHIMURIUM", "MIC": "8 µg/mL"}
{"SMILES": "O=C(Nc1ccc2c(c1)OC(F)(F)O2)Nc1ccc(Cl)c(C(F)(F)F)c1", "system": "TYPHIMURIUM", "MIC": "> 100 µM"}
{"SMILES": "Cc1cc(NS(=O)(=O)c2ccc(N)cc2)no1", "setting": "20 h, pH 7", "MIC": "64 µg/mL"}
{"SMILES": "NC[C@H]1O[C@H](O[C@H]2[C@H](O)[C@@H](O[C@H]3O[C@H](CO)[C@@H](O)[C@H](N)[C@H]3O)[C@H](N)C[C@@H]2N)[C@H](N)C[C@@H]1O", "system": "ATCC14028", "MIC": "150 µg/mL"}
{"SMILES": "COc1cc(Cc2cnc(N)nc2N)cc(OC)c1OC", "setting": "20 h, pH 7.2", "MIC": "0.25 µg/mL"}
{"SMILES": "C/C(=N\\NC(=N)N)c1ccc(Oc2ccc(/C(C)=N/NC(=N)N)cc2)cc1.Cl.Cl", "system": "ATCC14028", "MIC": "54.9 µg/mL"}
{"SMILES": "O=C(O)c1cn(C2CC2)c2cc(N3CCNCC3)c(F)cc2c1=O", "setting": "20 h, pH 7.2", "MIC": "0.0156 µg/mL"}
{"SMILES": "CNC(=O)c1cc(Oc2ccc(NC(=O)Nc3ccc(Cl)c(C(F)(F)F)c3)cc2)ccn1", "system": "TYPHIMURIUM", "MIC": "> 100 µM"}
{"SMILES": "C[C@@H](O)[C@H]1C(=O)N2C(C(=O)O)=C(S[C@@H]3CN[C@H](C(=O)N(C)C)C3)[C@H](C)[C@H]12", "assay": "broth dilution", "system": "CHOLERAESUIS", "setting": "clinical isolate", "MIC": "≤ 0.5 µg/mL"}
{"SMILES": "CC1(C)S[C@@H]2[C@H](NC(=O)[C@H](N)c3ccccc3)C(=O)N2[C@H]1C(=O)O", "assay": "broth dilution", "MIC": "8 µg/mL"}
